This is an account of results in the RNAGym collection of RNA variant scans (doi:10.1126/science.aae0568).

Variants at the floor of the assay were thinned out.

The chains are these.
B1: tRNA (parent)
chain: GUUCCGUUGGCGUAAUGGUAACGCGUCUCCCUCCUAAGGAGAAGACUGCGGGUUCGAGUCCCGUACGGAACG

Variants of B1 are the subject of the series. Description: yeast fitness relative to wild type (ratio to wild type); higher = fitter; tRNA-Arg(CCU), competitive growth, 37 C, YPD. The procedure, abridged: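 Changes in genotype frequencies gave Darwinian fitness relative to wild type. Frequencies were read by 100-nucleotide paired-end sequencing of gene amplicons before and after pooled Saccharomyces cerevisiae strains, carrying tRNA-Arg(CCU) gene variants at the native locus, were competed in YPD at 37°C for 24 hours in six replicates. A genotype was kept only with ≥ 100 starting reads, and estimates < 0.5 were set to 0.5.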
With GUUCCGUUGGCGUACUGGUAACGCGUCUCCCUCCUAAGGAGGGGACUGCGGGUUCGAGUCCCGUACGGAACG, the yeast fitness is no more than 0.5. Consider GUUCCGUUGGCGUACUGGUAACGCGUCUCCCUCCUAAGGAGAAGGCUGCGGGUUCGAGUCCCGUACGAAACG, for which the yeast fitness was no more than 0.5. Consider GUUCCGUUGGCGUACUGGUAACGCGUCUCCCUCCUAAGGAGAAGGCUGCGGGUUUGAGUCCCGUACGGAACG, for which the yeast fitness was no more than 0.5. With GUUCCGUUGGCGUACUGGUAACGCGUCUCCCUCCUAGGGAGAAGACUGCGGGUUCGCGUCCCGUACGGCACG the figure was 0.794; with GUUCCGUUGGCGUACUGGUAACGCGUCUCCCUCCUAAGGAGGAGACUGCGGGUUCGAGUCCCGUACUGAACG, 0.522.

Regarding GUUCCGUUGGCGUACUGGUAACGCGUCUCCCUCCUAAGGAGGAGACUGCGGGUUCGAGUCCCGUACCGAACG, the yeast fitness was no more than 0.5. With GUUCCGUUGGCGUACUGGUAACGCGUCUCCCUCCUAAGGAGAUGACUGCGGGUUCGAGUCCCGUACGGAACG the figure was 0.653; with GUUCCGUUGGCGUACUGGUAACGCGUCUCCCUCCUAAGGAGAGGACUGCGGGUUCGAGUCCCGUACGGAACG, 0.689. With GUUCCGUUGGCGUACUGGUAACGCGUCUCCCUCCUAAGGAGAAGACUGCGGGUUCGAGUCCCGUACGGUACG the figure was 0.892; with GUUCCGUUGGCGUACUGGUAACGCGUCUCCCUCCUAAGGAGAAGACUGCGGGUUCGAGUCCCGUACGGCACG, 0.672; with GUUCCGUUGGCGUACUGGUAACGCGUCUCCCUCCUAAGGAGCAGACUGCGGGUUCGAGUCCCGUACGGAACG, 0.646. GUUCCGUUGGCGUACUGGUAACGCGUCUCCCUCCUAAGGAGAGGAAUGCGGGUUCGAGUCCCGUACGGAACG: the yeast fitness turned out to be 0.526. Next, GUUCCGUUGGCGUACUGGUAACGCGUCUCCCUCCUAAGGAGCAGACUGCGGGUUGGAGUCCCGUACGGAACG: 0.547; GUUCCGUUGGCGUACUGGUAACGCGUCUCCCUCCUAAGGAGAAGUCUGCGGGUUCGAGUCCCGUAAGGAACG: no more than 0.5. With GUUCCGUUGGCGUACUGGUAACGCGUCUCCCUCCUAAGGAGAAGACUGCGGGUUCGAGUCCCGUCCGGAACG the figure was 0.713. Next, GUUCCGUUGGCGUACUGGUAACGCGUCUCCCUCCUAAGGAGAAGACUGCGGGUUCGAGUCCCGUUCGGAACG: 0.841; GUUCCGUUGGCGUACUGGUAACGCGUCUCCCUCCUAAGGAGAAGGCUGCGGGCUCGAGUCCCGUACGGAACG: no more than 0.5.

As for GUUCCGUUGGCGUACUGGUAACGCGUCUCCCUCCUAAGGAGAGGAAUGCGGGUUCGAGUCCCGUACGGACCG, the yeast fitness is no more than 0.5. As to GUUCCGUUGGCGUACUGGUAACGCGUCUCCCUCCUAAGGAGAAGACUGCGGGUUCGAGUCCCGUACGGAGCG, the yeast fitness was found to be 0.795. As to GUUCCGUUGGCGUACUGGUAACGCGUCUCCCUCCUAAGGAGAAGACUGCGGGUUCGAGUCCCGUACGGAUCG, the yeast fitness worked out at 0.872.

Consider GUUCCGUUGGCGUACUGGUAAGGCGUCUCCCUCCUAAGGAGACGACUGCAGGUUCGAGCCCCGUACGGAACG, for which the yeast fitness is no more than 0.5.

Turning to GUUCCGUUGGCGUACUGGUAACGCGUCUCCCUCCUAAGGAGCAGACUGCGGGUUGGAGUCCCGUACGGAGCG, the yeast fitness was 0.72.

With GUUCCGUUGGCGUACUGGUAACGCGUCUCCCUCCUAAGGUGAAGACUGCGGGUUCGAGUCCCAUGCAGAACG, the yeast fitness was no more than 0.5. Next, GUUCCGUUGGCGUACUGGUAACGCGUCUCCCUCCUAAGGAGAAGACUGCGGGUUCGAGUCCCGUUCUGAACG: no more than 0.5; GUUCCGUUGGCGUACUGGUAACGCGUCUCCCUCCUAAGGAGAAGACUGCGGGUUCGUGUCCGGUACGGAACG: no more than 0.5. Next, GUUCCGUUGGCGUACUGGUAACGCGUCUCCCUCCUAUGGAGAAGACUGCGGGUUCGAGUCCCGUAUGGAACG: 0.584; GUUCCGUUGGCGUACUGGUAACGCGUCUCCCUCCUAAGGCGAAGACUGCGGGUUCGAGUCCCGUACGGAACG: 0.609; GUUCCGUUGGCGUACUGGUAACGCGUCUCCCUCCUAAGGGGAAGACUGCGGGUUCGAGUCCCGUACGGAACG: 0.729.

Turning to GUUCCGUUGGCGUACUGGUAACGCGUCUCCCUCCUAAGGAGCAGACUACCGGUUCGAGUCCCGUGCGGAACG, the yeast fitness is 0.561. Next, GUUCCGUUGGCGUACUGGUAACGCGUCUCCCUCCUAAGGAGCAGACUACCGGUUCGAGUCCCGUACGGAACG: 0.587; GUUCCGUUGGCGUACUGGUAAGGCGUCUCCCUCCUAAGGAGACGACUGCAGGUUCGAGUCCCGUACGGAACG: 0.556; GUUCCGUUGGCGUACUGGUAAAGCGUCUCCCUCCUAAGGAGAAGACUGCGGGUUCGAGUCCCGUACGGAUCG: no more than 0.5. With GUUCCGUUGGCGUACUGGUAACGCGUCUCCCUCCUAAGGAGAAGCCUACGGGUUCGAGUCCCGUACGGAACG the figure was 0.638.

As for GUUCCGUUGGCGUACUGGUAAAGCCUCACCCUCCUUAGGAGAAGACUGCGGGUCCGCGUCCCGUACGGAACG, the yeast fitness is no more than 0.5.

In the case of GUUCCGUUGGCGUACUGGUAACGCGUCUCCCUCCUAAGGGGAAGACUGCGGGUUCGAGUCCCGUGCGGAACG, the yeast fitness was determined as 0.511. Next, GUUCCGUUGGCGUACUGGUAACGCGUCUCCCUCCUAAGGCGAAGACUGCGGGUUCGAGUCCCGUACGGAUCG: no more than 0.5.

For the variant GUUCCGUUGGCGUACUGGUAAAGCGUCUCCAUCCUAACGAGAAGACUGCGGGUUCGAGUCCCGUACGGAACG, the yeast fitness is no more than 0.5.

For the variant GUUCCGUUGGCGUACUGGUAAGGCGUCUCCCUCCUAAGGAGAAGACUGCGGGUUCGAGUCCCGUACGGAACG, the yeast fitness came to 0.658.
